A selection: hits, their analogues and other compounds. The true share with any hit is near 3.5%.
MrgX1 PAM: human MrgX1 positive allosteric modulation, primary screen; hit rate 0.63% among 310,000; Q96LB2; B-score at 10 µM; AID 588675; MrgX1-HEK293, Fluo-4 calcium flux, FDSS; active compounds read high;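 active = plate-corrected calcium response at least 3 library SD above typical, normal starting fluorescence, not activating the receptor alone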;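 also: compound read alongside a low EC10 to EC30 dose of BAM8-22 agonist; peak minus trough fluorescence over baseline measured at the second addition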
MrgX1 antag: blocks BAM8-22 activation of human MrgX1 receptor; hit rate 1.3% among 310,000; AID 588676; B-score at 10 µM; MRGX1-HEK293 calcium flux, Fluo-4, BAM8-22 antagonism; active compounds read low;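 active = calcium-response B-score plate-corrected more than 3 library SD below zero, starting fluorescence within 5 deviations, no agonist response on first addition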;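 also: peak minus trough fluorescence over baseline after final BAM8-22 challenge near maximal dose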
RGS4 inh: inhibitors of human RGS4; HEK293 M3R/RGS4 inducible, Fluo-4 calcium flux; active compounds read high; triggered by carbachol at its EC20; hit rate 0.45% among 310,000; B-score at 10 µM; P49798; AID 463165;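 active = B-score, a plate-corrected calcium signal, over three deviations above library mean, with baseline fluorescence within five deviations of library mean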;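 also: RGS4 expression induced by doxycycline in cells with stable M3 receptor; B-score is computed from the integrated fluorescence ratio over baseline after carbachol; higher B-score means a larger calcium signal and so more RGS4 inhibition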
Target sequence (P49798 whole entry, looked up): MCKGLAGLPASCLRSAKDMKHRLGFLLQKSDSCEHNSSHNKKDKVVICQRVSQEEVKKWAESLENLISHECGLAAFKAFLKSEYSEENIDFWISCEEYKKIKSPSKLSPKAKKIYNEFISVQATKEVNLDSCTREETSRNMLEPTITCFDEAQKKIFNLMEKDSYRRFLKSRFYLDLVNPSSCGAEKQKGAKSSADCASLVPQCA
MrgX1 ag: activates human MrgX1 receptor signaling; Q96LB2; MrgX1-HEK293 cells, Fluo-4 calcium fluorescence, agonist mode; active compounds read high; B-score at 10 µM; hit rate 0.44% among 310,000;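 active = calcium response B-score plate-corrected fluorescence ratio at least 3 library SD, with starting fluorescence B-score inside 5 SD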
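Test system: Stable human MrgX1 HEK293 cell line | Schedule: Overnight plating before 1 h dye loading | Read-out basis: Baseline-normalised fluorescence change ratio, B-scored | Detection: Kinetic calcium dye fluorescence, Fluo-4 NW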
RGS4 act: potentiators or activators of RGS4; AID 463111; B-score at 10 µM; hit rate 0.92% among 310,000; HEK293 M3R/inducible RGS4, carbachol calcium flux Fluo4; active compounds read low;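 active = B-score of the integrated calcium signal more than 4 SD below the library mean, with starting fluorescence not abnormally high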;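 also: negative B-score means reduced calcium response which marks RGS4 activation or potentiation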
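Assay system: Inducible-RGS4 HEK293 cells carrying M3 receptor | Schedule: Compound preincubation 20 min at room temperature before agonist | Signal: Kinetic calcium fluorescence imaging with Fluo4-AM dye, 2 µM | Read-out basis: B score from integrated fluorescence ratio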
MrgX1 antag conf: reconfirmed antagonist of human MrgX1 receptor signaling; shares compounds with MrgX1 antag; MrgX1-HEK293, BAM8-22 calcium flux, Fluo-4; active compounds read low; remaining BAM8-22 calcium response % of control (active compounds read low), % at 10 µM; hit rate 19% among 2,300; AID 602420;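 active = remaining agonist calcium response no higher than 100% minus 3 SD of agonist-only control wells, with starting fluorescence near control levels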;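 also: agonist BAM8-22 given at a near maximal EC90 to ECmax level; peak minus minimum fluorescence divided by baseline after agonist addition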
HEK293 Ca flux: activity in parental HEK293 cells lacking MrgX1 | fluorescence ratio F(max-min)/F0 at 10 µM | shares compounds with MrgX1 antag | Fluo-4 calcium fluorescence, FDSS | hit rate 2% among 4,000;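 active = duplicate-averaged calcium fluorescence ratio at least three times the standard deviation of buffer wells, a nonspecific response in parental cells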
HEK293 Ca counter: activity in parental HEK293 cells without MrgX1; shares compounds with MrgX1 antag; parental HEK293 calcium flux, Fluo-4 fluorescence ratio; active compounds read high; fluorescence ratio F(max-min)/F0 at 10 µM; hit rate 0.4% among 4,000;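 active = calcium fluorescence ratio, averaged over duplicates, at least 3 SD of the buffer-well ratio, meaning a nonspecific response in receptor-free cells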;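 also: untransfected parental HEK293 lacking MrgX1 used as counterscreen for MrgX1 allosteric activators; fluorescence change taken during the second addition on a kinetic imager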
HEK293 Ca cntr2: counter-screen for MrgX1 activators: effect in parental HEK293 cells; AID 624115; fluorescence ratio F(max-min)/F0 at 10 µM; hit rate 8.7% among 4,000; Fluo-4 calcium fluorescence (FDSS); active compounds read high; shares compounds with MrgX1 antag;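 active = calcium fluorescence ratio at least three times the spread of buffer wells, meaning a non-specific response in parental cells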
Numbers without * were called inactive; i = inactive; x = not tested or not shown.

SMILES	MrgX1 PAM	MrgX1 antag	RGS4 inh	MrgX1 ag	RGS4 act	MrgX1 antag conf	HEK293 Ca flux	HEK293 Ca counter	HEK293 Ca cntr2
CCOC(=O)c1sc(NC(=O)Nc2cccc(Cl)c2)cc1C	i	-6.08*	i	i	i	57.0%*	i	i	i
S=C(Nc1ccccc1)Nc1cccc(Br)c1	i	-5.41*	i	i	i	63.3%*	i	i	i
CC(C)OC(=O)c1sc2nc(-c3ccccc3)ccc2c1N	i	i	i	i	i	x	x	x	x
C=C(C)COc1ccc(-c2nc(N)ncc2Oc2ccc(OC)cc2)c(O)c1	i	-4.62*	i	i	i	i	i	i	i
O=C(Nc1ccc2c(c1)OC1(CCCC1)O2)C1CC1	i	-5.87*	i	i	i	i	i	i	i
COc1ccc(NC(=O)CCCC(=O)OCC(=O)c2cccc(OC)c2)cc1	i	i	i	i	i	x	x	x	x
S=C(NCCNC(=S)Nc1ccccc1Cl)Nc1ccccc1Cl	i	-4.74*	i	i	i	84.6%*	i	i	i
CCOc1ccccc1C(=O)NC(C)c1ccc2c(c1)OCO2 (centres undefined)	i	-5.29*	i	i	i	i	i	i	i
O=C(Cn1c(C(F)(F)F)nc2ccccc21)Nc1ccccc1N1CCOCC1	i	-9.34*	i	i	i	i	i	i	i
O=C(NC(=S)Nn1cnnc1)c1ccccc1	i	-8.29*	i	i	i	74.6%*	i	i	i
CC(=O)CCc1oc2ccc(C)cc2c1-c1ccc(C)o1	i	i	i	i	i	x	x	x	x
COc1ccc2cc(CCNC(=O)c3ccc(Br)o3)c(=O)[nH]c2c1	i	-5.32*	i	i	i	i	i	i	i
CCCCCCSc1cc(-c2nc3cc(C)ccn3c2NC2CCCCC2)ccc1OC	i	i	i	i	i	x	x	x	x
COc1ccccc1N1CCSC1C(N)=O (centres undefined)	i	-7.15*	i	i	i	i	i	i	i
CC(C)CCn1c2ccccc2c2cc(CC(N)=O)ccc21	i	i	i	i	i	x	x	x	x
CCCN(CCC)CCCNC(=O)c1nn(-c2cccc(OC)c2)c(=O)c2ccccc12	i	i	i	i	i	x	x	x	x
CC1(c2ccc([N+](=O)[O-])cc2)NC(=O)N(CC(=O)c2ccc3c(c2)OCO3)C1=O (centres undefined)	i	i	i	i	i	x	x	x	x
CCc1ccc(NC(=O)CSc2nnnn2-c2cccnc2)cc1	i	i	i	i	i	x	x	x	x
COc1cc(NS(C)(=O)=O)ccc1Nc1c2ccccc2nc2ccccc12	i	-6.74*	x	i	x	i	i	i	i
CC(c1ccccc1C(O)(c1ccccc1)c1ccccc1)N(C)C (centres undefined)	i	-5.36*	i	i	i	i	i	i	i
O=C(CN1C(=O)NC2(CCCc3ccccc32)C1=O)N1CCc2ccccc2C1 (centres undefined)	i	-9.25*	i	i	i	85.2%*	i	i	i
O=C(NCc1ccccc1)c1cccc(COc2cccc(Cl)c2)c1	i	-4.56*	i	i	i	i	i	i	i
Cc1ccc(/C=C/C(=O)Nc2ccc(S(=O)(=O)Nc3ncccn3)cc2)cc1	i	i	i	i	i	x	x	x	x
